Screening results (PubChem)
In the library only some 1.7% were active in any assay of this set; here they are far more common.
CaV13 FRET inh: Primary screen for inhibitors of IQ motif and Ca2+-dependent inactivation inhibitor domain binding in CACNA1D, Förster resonance energy transfer in living cells, …. HEK cells, CFP/YFP FRET ICDI-IQ, plate reader, 10 min; percent FRET-ratio fall versus neutral wells. inhibition, % at 12.3 µM. hit rate 0.098% among 340,000;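 active means mean replicate inhibition of at least 30% and at least 1% of replicates passing that level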;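 further: 0% = median of the neutral control wells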
Cneo AK release: Cryptococcus neoformans lysis via adenylate kinase release; lysis activity, % at 15 µM; C. neoformans lysis, adenylate kinase release luminescence, 4 h; normalised: neutral wells 0, clomiphene wells 100; hit rate 0.2% among 360,000;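 active means mean lysis activity across replicates of at least 80%, whatever share of replicates individually reach that level; inactive means mean lysis activity below 80%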
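Test system: log-phase Cryptococcus neoformans yeast cells; Quantity: yeast cell density of 5 × 10^6 cells/mL; Buffer or medium: YPD; Doses: single compound concentration per well; Timing: 4 h at 37 °C static, read 1 h later; Measured by: AK luminescence; Read-out basis: lysis from increased AK signal; Control set: Clomiphene as positive control.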
Ecoli rRNA inh: selective bacterial rRNA inhibition in E. coli; E. coli WT GFP vs humanized-ribosome RFP mutants, fluorescence, 24 h; hits give low values; DMSO median 0, no signal -100; hit rate 1.6% among 350,000; GFP signal change (wild-type ribosome), % (no concentration beside the values); AID 720706;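 active means significant combined selectivity score with lowered wild-type GFP, culture density cut under 30%, mutant RFP and density less affected; inactive means any of these conditions unmet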
CFTR F508del cor: correctors of CFTR F508del function in bronchial epithelial cells. CFBE cells, YFP halide quenching; stimulated with forskolin plus potentiator P3; % fluorescence drop versus neutral controls. activity (quench increase), % at 7.58 µM. hit rate 0.36% among 350,000. AID 720511;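 active means mean added fluorescence quench of at least 8% versus neutral control, with both replicates also reaching 8%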;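 further: cells transiently co-express mutant CFTR-F508del with the halide-sensitive YFP; corrector assay measuring rescue of mutant channel to the surface after 24 h compound exposure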
An asterisk follows results filed as active.

What do the screens show for `COc1ccc2c3c(n(C)c2c1)[C@H](CO)N(Cc1ccncc1)CC31CN(C(=O)C2CC2)C1`?
Ecoli rRNA inh: 2; CFTR F508del cor: 4

What do the screens show for `NS(=O)(=O)c1ccc(CNc2ccc3ccccc3n2)cc1`?
CaV13 FRET inh: -5; Cneo AK release: -4; Ecoli rRNA inh: 5; CFTR F508del cor: 8.7*

What do the screens show for `O=C(Nc1ccc(Cl)cn1)c1cccc2ccccc12`?
CaV13 FRET inh: -1; Cneo AK release: 8; Ecoli rRNA inh: 11; CFTR F508del cor: 13*

What do the screens show for `O=C(Nc1ccc(N2CCN(C(=O)c3ccccc3)CC2)c(Cl)c1)c1ccc(Br)o1`?
CaV13 FRET inh: -7; Ecoli rRNA inh: -23*; CFTR F508del cor: 0

How did C[C@@H]1CN([C@H](C)CO)C(=O)c2cc(Br)cnc2O[C@H]1CN(C)CC1CCCC1 do in these assays?
Cneo AK release: 7; Ecoli rRNA inh: 6; CFTR F508del cor: -1

What do the screens show for `O=C1NC(=O)/C(=C\c2ccc(Cl)cc2Cl)N1`?
CaV13 FRET inh: -5; Cneo AK release: 2; Ecoli rRNA inh: -19*; CFTR F508del cor: -2

Results for CCc1ccc(OCCNc2cc(N3CCNC(C)C3)ccc2[N+](=O)[O-])cc1 (stereo not drawn) ?
CaV13 FRET inh: -6; Cneo AK release: 1; Ecoli rRNA inh: -60; CFTR F508del cor: 13*

What do the screens show for `O=C1C=CC(O)(c2cc(=O)c3c(O)cc(O)cc3o2)C=C1`?
CaV13 FRET inh: -9; Cneo AK release: -3; Ecoli rRNA inh: -5; CFTR F508del cor: 17*

How did C[C@H]1CCCCO[C@@H](CN(C)C(=O)Nc2cccc3ccccc23)[C@@H](C)CN([C@@H](C)CO)C(=O)c2cc(NC(=O)Cc3ccccc3)ccc2O1 do in these assays?
Cneo AK release: 2; Ecoli rRNA inh: -4; CFTR F508del cor: 0

Results for CCCN(C)C[C@@H]1Oc2ncc(-c3ccccc3)cc2C(=O)N([C@@H](C)CO)C[C@@H]1C ?
CFTR F508del cor: 0

How did Cc1nn(CC(=O)c2ccccc2Cl)c(C)c1[N+](=O)[O-] do in these assays?
CaV13 FRET inh: 3; Ecoli rRNA inh: -5; CFTR F508del cor: 0

What do the screens show for `CN1C(=O)c2cc(NC(=O)C3CC3)ccc2OC[C@@H]2O[C@H](CC(=O)NCCc3ccncc3)CC[C@H]21`?
Cneo AK release: -2; Ecoli rRNA inh: 2; CFTR F508del cor: 2

How did COc1ccc(-c2cnc3c(c2)C(=O)N([C@@H](C)CO)C[C@H](C)[C@@H](CN(C)S(C)(=O)=O)O3)cc1 do in these assays?
Cneo AK release: 81*; Ecoli rRNA inh: 3; CFTR F508del cor: -1

How did O=C(Nc1c(-c2ccccc2)[nH][nH]c1=O)c1ccc(-c2ccccc2)cc1 do in these assays?
CaV13 FRET inh: -4; Ecoli rRNA inh: -14*; CFTR F508del cor: 1

How did C[C@H]1CN([C@@H](C)CO)S(=O)(=O)c2ccc(-c3ccc(C#N)cc3)cc2O[C@@H]1CN(C)Cc1cccc(F)c1 do in these assays?
Cneo AK release: -3; Ecoli rRNA inh: -6; CFTR F508del cor: 3

How did COc1ccc(CCC2(C)NC(=O)N(C(C)C(=O)N3c4ccccc4CC3C)C2=O)cc1 (stereo not drawn) do in these assays?
CaV13 FRET inh: -2; Cneo AK release: -1; Ecoli rRNA inh: -18*; CFTR F508del cor: 2

What do the screens show for `CN(C)S(=O)(=O)c1cccc(COC(=O)c2ccc(Cl)cc2O)c1`?
CaV13 FRET inh: -15; Ecoli rRNA inh: -17; CFTR F508del cor: 0

Results for COc1ccc(-n2c(-c3ccc(C(C)(C)C)cc3)n[nH]c2=S)c(OC)c1 ?
CaV13 FRET inh: -15; Cneo AK release: 1; Ecoli rRNA inh: -59; CFTR F508del cor: 0

Results for C[C@@H]1CN([C@H](C)CO)C(=O)c2cc(-c3ccccc3)cnc2O[C@H]1CN(C)C(=O)c1cccc(F)c1 ?
Ecoli rRNA inh: -4; CFTR F508del cor: -1

How did CC(C)NC(=O)Nc1cccc2c1O[C@H](CN(C)C(=O)OC(C)(C)C)[C@@H](C)CN(C)C2=O do in these assays?
Ecoli rRNA inh: -4

How did Cc1cc(N2CCCCC2)ccc1[N+](=O)[O-] do in these assays?
CaV13 FRET inh: -6; Ecoli rRNA inh: -43*

What do the screens show for `Cc1cccc(N2CCN(C(=O)N3CCCCC3)CC2)c1C`?
CaV13 FRET inh: -5; Ecoli rRNA inh: -36*; CFTR F508del cor: 1

What do the screens show for `CO[C@H]1CN(C)C(=O)c2ccc(NC(=O)C3CC3)cc2OC[C@@H](C)N(C(=O)c2ccncc2)C[C@@H]1C`?
Cneo AK release: -6; Ecoli rRNA inh: 4; CFTR F508del cor: 1

Results for Nc1nonc1-n1nnc(C(=O)N/N=C/c2cccc(Cl)c2)c1-c1cccs1 ?
CaV13 FRET inh: -2; Cneo AK release: 1; Ecoli rRNA inh: -17*; CFTR F508del cor: 0

Results for O=C(CN1CCOc2ccccc21)NCc1ccc(Cl)cc1 ?
CaV13 FRET inh: -2; Cneo AK release: -5; Ecoli rRNA inh: -2; CFTR F508del cor: 9.2*

How did C[C@@H]1CN([C@@H](C)CO)C(=O)c2cc(NC(=O)c3ccncc3)ccc2O[C@H]1CN(C)C(=O)Nc1ccc(C(F)(F)F)cc1 do in these assays?
Cneo AK release: 9; Ecoli rRNA inh: -2; CFTR F508del cor: 1

Results for CCOC(=O)c1cccc(OC(=O)CCNC(=O)c2ccc(Cl)cc2)c1 ?
CaV13 FRET inh: -7; Cneo AK release: 0; Ecoli rRNA inh: -28*; CFTR F508del cor: -2

How did CCCCn1cnc2c(c(CC#N)nn2-c2ccccc2)c1=N do in these assays?
CaV13 FRET inh: -7; Ecoli rRNA inh: -5; CFTR F508del cor: 9.4*

How did C/C=C/c1ccc([C@@H]2[C@@H](CO)N(C(=O)COC)[C@@H]2CNC(=O)CC)cc1 do in these assays?
Cneo AK release: 5; Ecoli rRNA inh: 3; CFTR F508del cor: -5

How did CC(=O)N(C)C[C@@H]1Oc2ccccc2CC(=O)N(C)C[C@H]1C do in these assays?
Ecoli rRNA inh: 1

What do the screens show for `O=C(Nc1ccccc1)N1CCc2c([nH]c3ccccc23)C1C(F)(F)F` (stereo not drawn)?
CaV13 FRET inh: -4; Cneo AK release: 1; CFTR F508del cor: -31

How did COc1ccc(C(=O)Nc2ccccc2C(=O)Nc2ccccc2)cc1 do in these assays?
CaV13 FRET inh: -5; Cneo AK release: -2; Ecoli rRNA inh: 3; CFTR F508del cor: 8.8*

How did C/C=C/c1ccc(C2[C@@H]3CN(S(=O)(=O)c4cccc(OC)c4)C[C@H]2N3)cc1 (stereo partly drawn) do in these assays?
Ecoli rRNA inh: -4; CFTR F508del cor: -1
